Screening data as filed in PubChem.
LMPTP inh: blocks human LMPTP phosphatase | P24666 | recombinant LMPTP-A, OMFP fluorogenic substrate, fluorescence intensity | inhibition, % at 20 µM | 360,000 tested, 0.22% active | AID 651560;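 active = compounds that cut the enzyme signal by at least half of the control window in the single-dose screen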
Target sequence (P24666 whole entry, looked up): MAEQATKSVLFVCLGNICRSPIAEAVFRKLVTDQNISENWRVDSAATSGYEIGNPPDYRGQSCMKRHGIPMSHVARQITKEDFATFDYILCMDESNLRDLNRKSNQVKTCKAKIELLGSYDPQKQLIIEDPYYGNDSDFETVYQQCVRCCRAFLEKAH
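Test system: LMPTP-A, protein tyrosine phosphatase of low molecular weight; Input: 0.625 nM enzyme; Incubation: 50 min dark incubation at room temperature; Signal: endpoint fluorescence intensity from OMFP dephosphorylation; Read-out basis: % inhibition versus control wells.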
NadD inh: NadD (S. aureus) enzyme inhibition | purified NadD enzyme, colorimetric absorbance read-out | inhibition, % at 20 µM | 360,000 tested, 0.78% active | AID 602399; in the data active = inhibition above about 26%
SUMO1-SIM PPI: SUMO1-SIM interaction modulation | inhibition, % at 20 µM | SUMO1 binding to a labelled peptide, TR-FRET, 1 h | P63165 | 360,000 tested, 0.33% active; in the data active = inhibition above about 37%
Target sequence (P63165 whole entry, looked up): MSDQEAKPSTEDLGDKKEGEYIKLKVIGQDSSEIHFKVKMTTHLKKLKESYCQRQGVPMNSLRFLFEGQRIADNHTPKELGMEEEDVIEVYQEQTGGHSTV
DNMT1 block: blocks human DNA methyltransferase DNMT1. P26358. DNMT1 molecular beacon, Hinp1I cleavage, fluorescence. inhibition (reported as % activation of signal), % at 10 µM. 360,000 tested, 0.83% active; in the data active = inhibition above about 50%
Scp-1 inhibitor: inhibitors of human Scp-1 phosphatase. Recombinant Scp1, phosphopeptide, malachite green phosphate absorbance. inhibition, % at 20 µM. 340,000 tested, 0.88% active. AID 493091;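 active = inhibition above about 50% at 20 µM, limit read from the data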
Target sequence (Q9GZU7 76-261 limits assumed): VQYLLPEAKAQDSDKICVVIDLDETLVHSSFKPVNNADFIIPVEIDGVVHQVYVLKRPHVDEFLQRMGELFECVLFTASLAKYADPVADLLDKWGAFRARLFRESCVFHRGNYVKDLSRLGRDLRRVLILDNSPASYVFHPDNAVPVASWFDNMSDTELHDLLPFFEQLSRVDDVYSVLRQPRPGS
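Incubation: 45 min enzyme reaction at room temperature / System: truncated SCP-1 phosphatase (76-261aa) / Reagent: Phospho 17-mer peptide substrate / Buffer or medium: Acidic Tris acetate buffer with magnesium and detergent / Signal: absorbance at 630 nm / Doses: one concentration, 20 µM, with 1.0% DMSO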
STEP inh: STEP (human) phosphatase inhibition; P54829; recombinant STEP, OMFP fluorogenic substrate, fluorescence; inhibition, % at 20 µM; 360,000 tested, 0.25% active; AID 588621;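 active = inhibition at 20 µM, scaled per plate between control wells, above about 37%, limit read from the data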
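System: STEP phosphatase, cell-free reaction; Buffer or medium: Bis-Tris pH 6.0 buffer with DTT, detergent; Incubation: 20 min at room temperature, dark; Measured by: fluorescence, 480/540 nm.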
Large screens that a line does not name were inactive; ! = not confirmed by another sample. In the library only some 2.4% were active in any assay of this set; here they are far more common.

CCN1/C(=C/C=C/c2oc3ccc(-c4ccccc4)cc3[n+]2CC)Oc2ccc(-c3ccccc3)cc21	NadD inh 44, SUMO1-SIM PPI 57, DNMT1 block 149
COC(=O)Oc1nsnc1N1CCOCC1	Scp-1 inhibitor 70
O=C(O)Cc1ccccc1C(=O)O	none
O=C(O)c1cccc(NC(=S)NC(=O)c2ccc(-c3ccccc3)cc2)c1	none
COc1cc([C@@H]2OC[C@@H]3[C@H]2CO[C@@H]3c2ccc3c(c2)OCO3)ccc1O	none
Cc1cc(N/N=C/c2ccccc2O)c2ccccc2n1	LMPTP inh 51
Cc1ccc(NC(=O)CSc2nnc(-c3ccccn3)n2N)c(Br)c1	none
Cc1cc(O)c2c(c1O)C(=O)[C@]13C(=C2O)C(=O)[C@@H]2[C@@H](O)[C@H]1[C@@H]1[C@H](O)[C@H]3C(=O)C3=C(O)c4c(O)cc(C)c(O)c4C(=O)[C@]312	LMPTP inh 88, NadD inh 32, SUMO1-SIM PPI 103, DNMT1 block 95, Scp-1 inhibitor 58, STEP inh 43
Cc1nc(SCC(=O)N2CCCCC2)c2c(C)c(C)sc2n1	none
Cc1ccc(C(=O)COC(=O)c2cc(=O)[nH]c3ccccc23)cc1C	Scp-1 inhibitor 81
CCCNC(=O)c1ccc2c(c1)nc(C)n2-c1cccc(Cl)c1	none
N#Cc1c(NC(=O)c2ccc(Br)o2)n(-c2ccccc2)c2nc3ccccc3nc12	DNMT1 block 51
CCCc1cc(=O)oc2cc(OCC(=O)NCCCN3CCOCC3)ccc12	none
C[n+]1ccccc1/C=C/c1ccccc1Cl	Scp-1 inhibitor 98
CC(=O)NC(NC(C)=O)c1ccc(N(C)C)cc1	Scp-1 inhibitor 52.3
Cn1c(O)c(C2=c3ccccc3=NC2=O)[nH]c1=S	none
O=C(N/N=C/c1cccc([N+](=O)[O-])c1)c1cc(-c2ccc3c(c2)OCO3)n[nH]1	SUMO1-SIM PPI 73
O=c1[nH]c(C2CCN(S(=O)(=O)Cc3ccccc3)CC2)nc2c1nnn2Cc1cccc(Cl)c1	none
C[n+]1c2cc(N)ccc2cc2ccc(N)cc21	NadD inh 33, SUMO1-SIM PPI 78!, DNMT1 block active
COC(=O)C1=C(C(=O)OC)[C@@H]2N(C)c3ccc(OC)cc3[C@@]23C[C@@H](C(=O)OC)N(C(=O)COCc2ccccc2)C3=N1	none (no result: LMPTP inh, NadD inh, SUMO1-SIM PPI, DNMT1 block, STEP inh)
COc1ccc(/C=N/NC(=O)CCn2cnc(-c3ccccc3)c2-c2ccccc2)cc1	STEP inh 118
CCN(CC)S(=O)(=O)c1cc(NC(=O)Cn2ncc(Cl)c(Cl)c2=O)ccc1C	Scp-1 inhibitor 89
Cn1c(=O)c(C#N)c(-c2ccc(F)cc2)c2cc(C(=O)c3cc(Cl)cc(Cl)c3O)cnc21	NadD inh 24
Cc1cc(C)c(NC(=O)COC(=O)c2cccc3c2C(=O)c2ccccc2C3=O)c(C)c1	none
O=C(COC(=O)Cn1cnc2ccccc21)Nc1cc2c(cc1Cl)C(=O)c1ccccc1C2=O	NadD inh 39
CCCC1=C/C(=C/c2ccc(-c3ccccc3OC)o2)C(=O)O1	NadD inh 40
COCCn1c(C)cc(C(=O)COC(=O)c2ccc(Br)o2)c1C	none
Nc1nonc1-c1nc2ccccc2n1CC(=O)N/N=C/c1ccc(-c2cccc(C(=O)O)c2)o1	Scp-1 inhibitor 72
COc1cccc(/C=N/NC(=O)c2cc3c(OC)cccc3[nH]2)c1O	SUMO1-SIM PPI 51
N#C/C(=C\c1ccc(C(=O)O)cc1)c1nc2sc3c(c2c(=O)[nH]1)CCCC3	Scp-1 inhibitor 75.7
O=C(NC(=S)Nc1ccc2oc(=O)ccc2c1)c1cc2ccccc2o1	SUMO1-SIM PPI 75
CCCCNC(=S)N(C)/N=C/c1ccc(OCc2ccc(C(=O)OC)cc2)c(OC)c1	none
CCN(CC)CCN1C(=O)c2cccc3cc(N)cc(c23)C1=O	none
CC(C)Oc1ccc(C(=O)N/N=C/c2ccc(-c3ccc(S(=O)(=O)Nc4ncccn4)cc3)o2)cc1	NadD inh 35
C=C1c2cccc(O)c2C(=O)C2C(=O)[C@]3(O)C(=O)C(C(N)=O)C(=O)[C@@H](N(C)C)[C@@H]3[C@@H](O)[C@H]12 (stereo not given in full)	LMPTP inh 81, SUMO1-SIM PPI 73, DNMT1 block 94, Scp-1 inhibitor 60, STEP inh 53
O=C(O)CCCN1C(=O)C2C3C=CC(C2C1=O)C1C(=O)N(CCCC(=O)O)C(=O)C31 (stereo not given)	none
Cc1ccc2c(c1)c1ccc3c(c1n2C)C(=O)C=CC3=O	NadD inh 48.2
CC(C)[C@H](CO)Nc1nc(Nc2ccc(Cl)c(C(=O)O)c2)c2ncn(C(C)C)c2n1	SUMO1-SIM PPI 69
COc1ccc(CNC(=O)N2[C@H]3CC[C@@H]2C=C(c2ccc(F)cc2OCc2ccccc2)C3)cc1OC	none (no result: Scp-1 inhibitor)
CCCN(C(=O)c1cc(-c2ccco2)nc2ccccc12)c1c(N)n(Cc2ccccc2)c(=O)[nH]c1=O	Scp-1 inhibitor 74
COC(=O)C1C2C=CC(C3CC23)C1C(=O)OCC(=O)c1ccc(OC)cc1 (stereo not given)	none
Nc1cc2c3c(cccc3c1)C(=O)N(CCN1CCCC1)C2=O	DNMT1 block 51
CCN(CC)C(=O)COc1c(-c2ccco2)oc2ccccc2c1=O	none
COC(=O)c1ccc2nc(-c3ccc(Cl)cc3)c(Cc3cccc(Cl)c3)n2c1	none (no result: DNMT1 block, Scp-1 inhibitor, STEP inh)
CCN1CCc2nc(N)sc2C1	STEP inh 96
COc1cc2ccc(C(=O)O)cc2cc1OC	none (no result: Scp-1 inhibitor)
Cc1ccc(C(=O)c2sc(Nc3ccccc3)c(C#N)c2N)cc1	none
CCC(C)Sc1nc2ccccc2n1CC(=O)O (stereo not given)	none
CN(C(=O)COC(=O)c1ccc(-c2ccc(O)cc2)cc1)C1CCS(=O)(=O)C1 (stereo not given)	SUMO1-SIM PPI 39
CCc1ccc(-n2c(SCC(=O)N3Cc4ccccc4CC3C(=O)O)nnc2-c2ccncc2)cc1 (stereo not given)	none
CCCCOc1ccc(N(CC(=O)NC2CCCCC2)C(=O)c2snc(C(N)=O)c2N)cc1	none
COc1ccc(S(=O)(=O)N(C)C)cc1NC(=O)c1ccc(OCC2CCCO2)cc1 (stereo not given)	none (no result: Scp-1 inhibitor)
Cc1ccc(C(=O)Oc2ccc(/C=C3\C(=N)N4N=C(N5CCOCC5)SC4=NC3=O)cc2)cc1	NadD inh 40
NCCCC[C@@H]1NC(=O)[C@H](CCC(=O)O)NC(=O)c2cc([N+](=O)[O-])cc(I)c2SC[C@@H](C(=O)NCC(N)=O)NC1=O	none
Cc1nc(SCC#N)c2c3c(sc2n1)CCC3	none
O=C(COC(=O)Cn1cnc2ccccc21)Nc1cc(S(=O)(=O)N2CCOCC2)ccc1Cl	none
CC(C)CN(C(=O)COC(=O)c1ccc([N+](=O)[O-])s1)c1c(N)n(Cc2ccccc2)c(=O)[nH]c1=O	DNMT1 block 56
CC(OC(=O)CCN=C1NS(=O)(=O)c2ccccc21)C(=O)Nc1ccc(F)c(F)c1F (stereo not given)	none
CC1(C(=O)NS(=O)(=O)c2ccccc2C(F)(F)F)CCN1C(=O)c1cccc(F)c1 (stereo not given)	none (no result: Scp-1 inhibitor)
